Laboratory results published in PMC4984525 (Cancer, 2011).
Entries after “also recorded” stand apart in the source; their conditions may differ.

Assays:
[1] = Plasma pharmacokinetics of ARRY-520; assay type: in vivo, human; conditions: human, plasma, intravenous
[2] = test system: relapsed or refractory AML or high-grade myelodysplastic syndromes; assay: Clinical efficacy; assay type: in vivo, human
In short: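 Open-label, multicentre dose escalation in patients ≥17 y (ECOG 0–2). Test compound given IV over 1 h, on Day 1 (from 2.5 mg/m2) or on Days 1, 3 and 5 (from 0.8 mg/m2/day). Escalation steps were 50%, then 30%. Complete and partial remissions were scored during induction and later cycles; MDS used modified IWG criteria. Hydroxyurea was allowed during days 1–14.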

[3] = test system: Peripheral blood mononuclear cells (PBMCs); assay: Pharmacodynamics: spindle morphology by confocal imaging; assay type: cell-based, human
[4] = test system: tumor cell; conditions: background statement; cited from earlier work
[5] = test system: HT-29; conditions: HT-29 subcutaneous xenograft, mouse; cited from earlier work
[6] = test system: HCT-116; conditions: HCT-116 subcutaneous xenograft, mouse; cited from earlier work
[7] = test system: A2780; conditions: A2780 subcutaneous xenograft, mouse; cited from earlier work
[8] = test system: HCT15; conditions: HCT15 subcutaneous xenograft, mouse; cited from earlier work
[9] = test system: multiple myeloma; conditions: cited from earlier work

CON(C)C(=O)N1N=C(c2cc(F)ccc2F)S[C@@]1(CCCN)c1ccccc1 [ARRY-520]
Tmax ([1]; 1.8 mg/m^2, Tmax, Schedule 2, Cycle 1 Day 5, 1.8 mg/m^2 (N=2), median (min-max)): 1 h | Vd ([1]; 1.8 mg/m^2, Vss, Schedule 2, Cycle 1 Day 1, 1.8 mg/m^2 (N=2), mean): 306 L | Vd ([1]; 1.8 mg/m^2, Vss, Schedule 2, Cycle 1 Day 5, 1.8 mg/m^2 (N=2), mean): 127 L | half-life ([1]; 1.8 mg/m^2, t1/2, Schedule 2, Cycle 1 Day 1, 1.8 mg/m^2 (N=2), median (min-max)): 27.1 h | half-life ([1]; 1.8 mg/m^2, t1/2, Schedule 2, Cycle 1 Day 5, 1.8 mg/m^2 (N=2), median (min-max)): 80 h | AUC(0-inf) ([1]; 2.5 mg/m^2): 1650 ng·h/mL | clearance ([1]; 2.5 mg/m^2, CL, Schedule 1, Cycle 1 Day 1, 2.5 mg/m^2 (N=3), geometric mean (geometric %CV)): 44.8 mL/min | Cmax ([1]; 2.5 mg/m^2, Cmax, Schedule 1, Cycle 1 Day 1, 2.5 mg/m^2 (N=3), geometric mean (geometric %CV)): 132 ng/mL | MRT ([1]; 2.5 mg/m^2, MRT, Schedule 1, Cycle 1 Day 1, 2.5 mg/m^2 (N=3), median (min-max)): 92.7 h | Tmax ([1]; 2.5 mg/m^2, Tmax, Schedule 1, Cycle 1 Day 1, 2.5 mg/m^2 (N=3), median (min-max)): 2 h | Vd ([1]; 2.5 mg/m^2, Vss, Schedule 1, Cycle 1 Day 1, 2.5 mg/m^2 (N=3), mean (%CV)): 405 L | half-life ([1]; 2.5 mg/m^2, t1/2, Schedule 1, Cycle 1 Day 1, 2.5 mg/m^2 (N=3), median (min-max)): 97.2 h | AUC(0-t) ([1]; 3.6 mg/m^2, AUC0–24, Schedule 2, Cycle 1 Day 1, 3.6 mg/m^2 (N=1), geometric mean): 345 ng·h/mL | AUC(0-t) ([1]; 3.6 mg/m^2, AUC0–24, Schedule 2, Cycle 1 Day 5, 3.6 mg/m^2 (N=1), geometric mean): 733 ng·h/mL | clearance ([1]; 3.6 mg/m^2, CL, Schedule 2, Cycle 1 Day 1, 3.6 mg/m^2 (N=1), geometric mean): 187 mL/min | clearance ([1]; 3.6 mg/m^2, CL, Schedule 2, Cycle 1 Day 5, 3.6 mg/m^2 (N=1), geometric mean): 22.2 mL/min | Cmax ([1]; 3.6 mg/m^2, Cmax, Schedule 2, Cycle 1 Day 1, 3.6 mg/m^2 (N=1), geometric mean): 73.9 ng/mL | Cmax ([1]; 3.6 mg/m^2, Cmax, Schedule 2, Cycle 1 Day 5, 3.6 mg/m^2 (N=1), geometric mean): 199 ng/mL | MRT ([1]; 3.6 mg/m^2, MRT, Schedule 2, Cycle 1 Day 5, 3.6 mg/m^2 (N=1), median (min-max)): 152 h | Tmax ([1]; 3.6 mg/m^2, Tmax, Schedule 2, Cycle 1 Day 1, 3.6 mg/m^2 (N=1), median (min-max)): 1 h | Tmax ([1]; 3.6 mg/m^2, Tmax, Schedule 2, Cycle 1 Day 5, 3.6 mg/m^2 (N=1), median (min-max)): 1.08 h | Vd ([1]; 3.6 mg/m^2, Vss, Schedule 2, Cycle 1 Day 1, 3.6 mg/m^2 (N=1), mean): 278 L | Vd ([1]; 3.6 mg/m^2, Vss, Schedule 2, Cycle 1 Day 5, 3.6 mg/m^2 (N=1), mean): 202 L | half-life ([1]; 3.6 mg/m^2, t1/2, Schedule 2, Cycle 1 Day 1, 3.6 mg/m^2 (N=1), median (min-max)): 18.7 h | half-life ([1]; 3.6 mg/m^2, t1/2, Schedule 2, Cycle 1 Day 5, 3.6 mg/m^2 (N=1), median (min-max)): 108 h | AUC(0-inf) ([1]; 3.75 mg/m^2): 1480 ng·h/mL | clearance ([1]; 3.75 mg/m^2, CL, Schedule 1, Cycle 1 Day 1, 3.75 mg/m^2 (N=1), geometric mean): 113 mL/min | Cmax ([1]; 3.75 mg/m^2, Cmax, Schedule 1, Cycle 1 Day 1, 3.75 mg/m^2 (N=1), geometric mean): 31.1 ng/mL | MRT ([1]; 3.75 mg/m^2, MRT, Schedule 1, Cycle 1 Day 1, 3.75 mg/m^2 (N=1), median (min-max)): 127 h | Tmax ([1]; 3.75 mg/m^2, Tmax, Schedule 1, Cycle 1 Day 1, 3.75 mg/m^2 (N=1), median (min-max)): 1 h | Vd ([1]; 3.75 mg/m^2, Vss, Schedule 1, Cycle 1 Day 1, 3.75 mg/m^2 (N=1), mean): 857 L | half-life ([1]; 3.75 mg/m^2, t1/2, Schedule 1, Cycle 1 Day 1, 3.75 mg/m^2 (N=1), median (min-max)): 100 h | AUC(0-inf) ([1]; 4.5 mg/m^2): 3000 ng·h/mL | clearance ([1]; 4.5 mg/m^2, CL, Schedule 1, Cycle 1 Day 1, 4.5 mg/m^2 (N=4), geometric mean (geometric %CV)): 49.2 mL/min | Cmax ([1]; 4.5 mg/m^2, Cmax, Schedule 1, Cycle 1 Day 1, 4.5 mg/m^2 (N=4), geometric mean (geometric %CV)): 53.4 ng/mL | MRT ([1]; 4.5 mg/m^2, MRT, Schedule 1, Cycle 1 Day 1, 4.5 mg/m^2 (N=4), median (min-max)): 142 h | Tmax ([1]; 4.5 mg/m^2, Tmax, Schedule 1, Cycle 1 Day 1, 4.5 mg/m^2 (N=4), median (min-max)): 1.01 h | Vd ([1]; 4.5 mg/m^2, Vss, Schedule 1, Cycle 1 Day 1, 4.5 mg/m^2 (N=4), mean (%CV)): 340 L | half-life ([1]; 4.5 mg/m^2, t1/2, Schedule 1, Cycle 1 Day 1, 4.5 mg/m^2 (N=4), median (min-max)): 100 h | AUC(0-inf) ([1]; 5.6 mg/m^2): 2520 ng·h/mL | clearance ([1]; 5.6 mg/m^2, CL, Schedule 1, Cycle 1 Day 1, 5.6 mg/m^2 (N=2), geometric mean): 71.7 mL/min | Cmax ([1]; 5.6 mg/m^2, Cmax, Schedule 1, Cycle 1 Day 1, 5.6 mg/m^2 (N=2), geometric mean): 49.6 ng/mL | MRT ([1]; 5.6 mg/m^2, MRT, Schedule 1, Cycle 1 Day 1, 5.6 mg/m^2 (N=2), median (min-max)): 131 h | Tmax ([1]; 5.6 mg/m^2, Tmax, Schedule 1, Cycle 1 Day 1, 5.6 mg/m^2 (N=2), median (min-max)): 0.959 h | Vd ([1]; 5.6 mg/m^2, Vss, Schedule 1, Cycle 1 Day 1, 5.6 mg/m^2 (N=2), mean): 515 L | half-life ([1]; 5.6 mg/m^2, t1/2, Schedule 1, Cycle 1 Day 1, 5.6 mg/m^2 (N=2), median (min-max)): 92.5 h | clearance ([1]; CL, Schedule 1, Cycle 1 Day 1, Schedule Total (N=10), geometric mean (geometric %CV)): 56 mL/min | clearance ([1]; CL, Schedule 2, Cycle 1 Day 1, Schedule Total (N=18), geometric mean (geometric %CV)): 119 mL/min | clearance ([1]; CL, Schedule 2, Cycle 1 Day 5, Schedule Total (N=18), geometric mean (geometric %CV)): 19.8 mL/min | clearance ([1]; CL, range across cohorts, Schedule 1, Cycle 1): 44.8 to 113 mL/min | MRT ([1]; MRT, Schedule 1, Cycle 1 Day 1, Schedule Total (N=10), median (min-max)): 127 h | Tmax ([1]; Tmax, Schedule 1, Cycle 1 Day 1, Schedule Total (N=10), median (min-max)): 1 h | Tmax ([1]; Tmax, Schedule 2, Cycle 1 Day 1, Schedule Total (N=18), median (min-max)): 1 h | Tmax ([1]; Tmax, Schedule 2, Cycle 1 Day 5, Schedule Total (N=18), median (min-max)): 1 h | Vd ([1]; Vss, Schedule 1, Cycle 1 Day 1, Schedule Total (N=10), mean (%CV)): 446 L | Vd ([1]; Vss, Schedule 2, Cycle 1 Day 1, Schedule Total (N=18), mean (%CV)): 306 L | Vd ([1]; Vss, Schedule 2, Cycle 1 Day 5, Schedule Total (N=18), mean (%CV)): 191 L | clearance ([1]; clearance, plasma PK, abstract summary): ~50 mL/min | clearance ([1]; geometric mean CL, Schedule 1, Cycle 2, all patients, N=4): 50.3 mL/min | MRT ([1]; median MRT, Schedule 1): 127 h | half-life ([1]; median terminal t1/2, plasma PK, summary): > 90 h | half-life ([1]; t1/2, Schedule 1, Cycle 1 Day 1, Schedule Total (N=10), median (min-max)): 98.6 h | half-life ([1]; t1/2, Schedule 2, Cycle 1 Day 1, Schedule Total (N=18), median (min-max)): 26.1 h | partial response, % ([2]; 34 patients with efficacy data): 3% | partial response, patients n ([2]; 34 patients with efficacy data): 1 | complete remissions ([2]; heavily pretreated relapsed/refractory AML or MDS): did not observe complete remissions | Aberrant spindles (with misaligned DNA) in PBMCs ([3]; Cycle 1, Day 5, patients dosed at 1.2 mg/m^2/day (after 3 doses)): observed in some PBMCs; also recorded: Aberrant spindles are observed; also recorded: abnormal spindles were observed | Monopolar spindles in blood mononuclear cells ([3]; DAPI nucleic acid stain and anti-tubulin antibodies): Monopolar spindles were observed | concentrations inducing mitotic arrest and tumor cell death [4]: sub-nanomolar | anti-cancer efficacy [5]: demonstrated anti-cancer efficacy | anti-cancer efficacy [6]: demonstrated anti-cancer efficacy | anti-cancer efficacy [7]: demonstrated anti-cancer efficacy | anti-cancer efficacy [8]: demonstrated anti-cancer efficacy | activity in xenograft models of multiple myeloma [9]: has shown activity
